Here are results for 38 compounds from ChEMBL document CHEMBL3085747, “Synthesis and biological evaluation of substituted 1,2,3-benzotriazines and pyrido[3,2-d]-1,2,3-triazines as inhibitors of vascular endothelial growth factor receptor-2” (2013).

Molecules are shown by their SMILES. Some results are limits rather than exact numbers.

A short description of assay [1]: Growth inhibition of HMVEC after 4 days by MTT assay. In kind it is functional. Particulars: Homo sapiens, 96 h. An outline of the steps:
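Human microvascular endothelial cells were grown in DMEM with 4 mM L-glutamine, 4.50 g/L glucose and 10% heat-inactivated FBS. Cells were seeded at 2 × 10³/well for 24 h, then exposed to a range of compound concentrations for 4 days at 37 °C. MTT (2 mg/mL) was added, cells were dissolved in DMSO, and A570 was read. Growth inhibition is relative to untreated cells. GI50 is the mean of three independent experiments.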
In general terms: Tetrazolium assays rely on reduction of a dye to a coloured formazan, in cell work by metabolically active cells.

Assay [2] in a line: Ratio of PTK787 GI50 to compound GI50 for HMVEC after 4 days by MTT assay. In kind it is functional, Homo sapiens.

Broadly, the GI50 is the concentration at which growth is held to half of that of the control. Low readings indicate more potent growth inhibition, high ones less potent growth inhibition. Take `FC(F)(F)Oc1ccc(Nc2nnnc3ccc(Cl)nc23)cc1`: it took 11.5 µM to inhibit growth in assay [1] by half (GI50).
Still for that read-out and setting: for `CCOc1cc2nnnc(Nc3ccccc3F)c2cc1OC` the value was over 80 µM; for `CCCCOc1cc2nnnc(Nc3ccc(OC(F)(F)F)cc3)c2cc1OC`, 30 µM.
With `COc1cc2c(Nc3ccc(F)c(Cl)c3)nnnc2cc1OCCCCl`, the GI50 in assay [1] was found to be 7.98 µM. In assay [2], the RatioGI50 was 4.
Turning to `Clc1cc(Cl)cc(Nc2nnnc3ccc(Cl)nc23)c1`, halving of growth in assay [1] (GI50) required 7.93 µM.
In assay [1], `CCOc1cc2nnnc(Nc3cccc(OC(F)(F)F)c3)c2cc1OC` had a concentration for 50% growth inhibition (GI50) of 23.3 µM.
`CCCCCOc1cc2nnnc(Nc3ccc(F)cc3)c2cc1OC` returned a GI50 in assay [1] of over 80 µM.
On the same count and under the same terms, for `CCCCCOc1cc2nnnc(Nc3cccc(OC(F)(F)F)c3)c2cc1OC` the value was 42.6 µM; for `CCOc1cc2nnnc(Nc3cccc(C(F)(F)F)c3)c2cc1OC`, over 80 µM; for `CCCCOc1cc2nnnc(Nc3ccc(Cl)c(Cl)c3)c2cc1OC`, 15.5 µM.
On the same count and under the same terms, with `CCOc1cc2nnnc(Nc3ccc(Br)c(F)c3)c2cc1OC` the figure was 73.3 µM; with `CCCCCOc1cc2nnnc(Nc3ccc(Cl)cc3)c2cc1OC`, 25.3 µM.
The same measure, in the same setting: with `Fc1ccccc1Nc1nnnc2ccc(Cl)nc12` the figure was 10.8 µM; with `CCOc1cc2nnnc(Nc3ccc(F)c(C(F)(F)F)c3)c2cc1OC`, 31.7 µM; with `Fc1ccc(Nc2nnnc3ccc(Cl)nc23)cc1C(F)(F)F`, 10.8 µM.
In turn, `CCOc1cc2nnnc(Nc3cccc(Cl)c3)c2cc1OC` came in with a concentration for 50% growth inhibition (GI50) in assay [1] of 60 µM.
Take `Clc1ccc2nnnc(Nc3cccc(Br)c3)c2n1`: in assay [1], the concentration for 50% growth inhibition (GI50) is 7.24 µM.
The same measure, in the same setting: for `Clc1ccc(Nc2nnnc3ccc(Cl)nc23)cc1` the value was 10.5 µM.
In turn, `COc1cc2c(Nc3ccc(C)cc3)nnnc2cc1OCCCCl` came in with a GI50 in assay [1] of 17.1 µM.
`Fc1cc(Nc2nnnc3ccc(Cl)nc23)ccc1Br` displayed a concentration for 50% growth inhibition (GI50) in assay [1] of 9.56 µM.
`FC(F)(F)c1ccc(Nc2nnnc3ccc(Cl)nc23)cc1` had a GI50 in assay [1] of 8.06 µM.
Still for that read-out and setting: with `CCCCOc1cc2nnnc(Nc3ccccc3F)c2cc1OC` the figure was over 80 µM.
On the same count and under the same terms, with `CCCCCOc1cc2nnnc(Nc3ccc(Br)c(F)c3)c2cc1OC` the figure was over 80 µM; with `CCOc1cc2nnnc(Nc3cccc(Br)c3)c2cc1OC`, 39.8 µM; with `FC(F)(F)c1cccc(Nc2nnnc3ccc(Cl)nc23)c1`, 5.25 µM.
On the same count and under the same terms, with `Clc1ccc(Nc2nnc(Cc3ccncc3)c3ccccc23)cc1` the figure was 38.1 µM.
With `CCCCOc1cc2nnnc(Nc3ccc(F)c(C(F)(F)F)c3)c2cc1OC`, in assay [1], the GI50 was determined as 16.1 µM.
The same measure, in the same setting: with `CCCCCOc1cc2nnnc(Nc3ccc(OC(F)(F)F)cc3)c2cc1OC` the figure was 38 µM.
Same read-out and setting: for `CCCCCOc1cc2nnnc(Nc3cc(F)cc(F)c3)c2cc1OC` the value was 27.9 µM; for `CCCCOc1cc2nnnc(Nc3ccc(F)cc3)c2cc1OC`, over 80 µM; for `CCCCOc1cc2nnnc(Nc3ccc(C)cc3)c2cc1OC`, over 80 µM.
The compound `COc1cc2c(Nc3ccc(C(F)(F)F)cc3)nnnc2cc1OCCCCl` returned a GI50 in assay [1] of 44.4 µM.
The same measure, in the same setting: for `CCCCOc1cc2nnnc(Nc3cccc(Br)c3)c2cc1OC` the value was 16.8 µM; for `CCOc1cc2nnnc(Nc3ccc(OC(F)(F)F)cc3)c2cc1OC`, over 80 µM.
In assay [1], `CCOc1cc2nnnc(Nc3ccc(C(F)(F)F)cc3)c2cc1OC` registered a 50% growth inhibitory concentration (GI50) of over 80 µM.
`CCCCOc1cc2nnnc(Nc3ccc(Br)c(F)c3)c2cc1OC` showed a GI50 in assay [1] of over 80 µM.
Still for that read-out and setting: with `FC(F)(F)Oc1cccc(Nc2nnnc3ccc(Cl)nc23)c1` the figure was 4.28 µM.
For the compound `CCCCOc1cc2nnnc(Nc3ccc(C(F)(F)F)cc3)c2cc1OC`, the GI50 in assay [1] is over 80 µM.
